Experimental data gathered from unrelated publications.
Each line is one published result; the experiments were not run side by side.
HDAC7: Histone deacetylase 7 (HDAC7, Homo sapiens, UniProt Q8WUI4)
WDR5: WD repeat-containing protein 5 (WDR5, Homo sapiens, UniProt P61964)
OfChi-h: Chitinase (OfChi-h, Ostrinia furnacalis, UniProt Q4AE59)

O=C(Cn1cc(C=CC(=O)c2ccc(F)cc2)nn1)Nc1nc(-c2ccccc2)cs1 — inhibition (72 kDa type IV collagenase (MMP2, Homo sapiens, UniProt P08253); enzyme activity, inhibitor; 0.5 µM): 40.6%
C=CC(=O)N1CCC(COCC(=O)N2CCN(c3nc(-c4cnc(N)nc4C(F)F)nc(N4CCOC[C@@H]4C)n3)CC2)CC1 — remaining binding (Cyclin-dependent kinase-like 3 (CDKL3, Homo sapiens, UniProt Q8IVW4); binding, competition with immobilised ligand; 1 µM): 100%
CNc1ncc2c(/C=C/C(=O)N3CCC(OC)CC3)nn(Cc3cccc(C(F)(F)F)c3)c2n1 — remaining activity (Bone morphogenetic protein receptor type-1A (BMPR1A, Homo sapiens, UniProt P36894); enzyme activity, inhibitor, radiometric; 1 µM): 93%
O=C(NO)c1cncc(OS(=O)(=O)Oc2ccc(C(F)(F)F)cc2)c1 — inhibition (HDAC7; enzyme activity, inhibitor, fluorescence; 10 µM): 49%
C[C@@H]1CN(c2ccc(-c3cc(C(=O)NCCOCCOCCOCCOCCNC(=O)/C=C/c4[nH]cc(C(=O)N[C@@H](CC(N)=O)c5ccc(F)c(Cl)c5)c4-c4ccc(Cl)cc4F)ccc3F)cc2NC(=O)c2c[nH]c(=O)cc2C(F)(F)F)C[C@H](C)N1C — ΔTm (WDR5; thermal stability, DSF; 5.5 µM): 10.6 °C
COc1cc(-c2cncc3c2CN(C)Cc2cc(N4CCNCC4)ccc2-3)cc(OC)c1OC — remaining activity (Serine/threonine-protein kinase 35 (STK35, Homo sapiens, UniProt Q8TDR2); enzyme activity, inhibitor; 1 µM): 111%
CCCCc1ccc(CNc2nc(N(C)C)nc(N(C)C)c2/N=N/c2ccc(Cl)cc2)cc1 — inhibition (OfChi-h; enzyme activity, inhibitor, fluorescence; 1 µM): 91.9%
O=C(NO)c1cncc(OS(=O)(=O)Oc2ccc3ccccc3c2)c1 — inhibition (HDAC7; enzyme activity, inhibitor, fluorescence; 10 µM): 46%
O=C(O)CNc1cccc(CN(Cc2ccc(-n3cccn3)cc2)S(=O)(=O)c2cccnc2)n1 — inhibition (Beta-2 adrenergic receptor (ADRB2, Homo sapiens, UniProt P07550); ligand displacement, radioligand; 10 µM): 12%
CC(C)Oc1ccc(S(=O)(=O)c2ccc(Oc3cc(OCC(N)=O)c(C(=O)C(Cl)Cl)cc3[N+](=O)[O-])cc2)cc1 — inhibition ([Pyruvate dehydrogenase (acetyl-transferring)] kinase isozyme 3, mitochondrial (PDK3, Homo sapiens, UniProt Q15120); enzyme activity, inhibitor, ATP luminescence; 10 µM): 27.9%
C[C@@H]1CN(c2ccc(-c3cc(C(=O)NCCOCCOCCOCCOCCOCCOCCNC(=O)/C=C/c4[nH]cc(C(=O)N[C@@H](CC(N)=O)c5ccc(F)c(Cl)c5)c4-c4ccc(Cl)cc4F)ccc3F)cc2NC(=O)c2ccc(F)cc2C(F)(F)F)C[C@H](C)N1C — ΔTm (WDR5; thermal stability, DSF; 5.5 µM): 5.9 °C
CN(C)c1nc(NCc2cccc(C(F)(F)F)c2)c(/N=N/c2ccc(Cl)cc2)c(N(C)C)n1 — inhibition (OfChi-h; enzyme activity, inhibitor, fluorescence; 1 µM): 91.9%
Cc1cc([C@@H](C)Nc2ccccc2C(=O)O)c2nc(N3CCC(F)(F)CC3)c(C#N)c(=O)n2c1 — remaining binding (Protein kinase C epsilon type (PRKCE, Homo sapiens, UniProt Q02156); binding, competition with immobilised ligand; 10 µM): 100%
